Reference: ChEMBL document CHEMBL1139437, “Design, synthesis, and preliminary pharmacological evaluation of 4-aminopiperidine derivatives as N-type calcium channel blockers active on pain and neuropathic pain” (J Med Chem, 2004)

What was measured:
[1] = tested on: Mus musculus; experiment: Analgesic activity was evaluated in mouse hotplate test; expressed as licking latency after 30 min of treatment at a dose of 10 ug intracerebroventricularly; assay type: functional
Method in brief: (§1)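 Male Swiss albino mice (23-30 g); icv injection of 5 μL (saline or H2O/DMSO 2:1) under brief anaesthesia. Paw-licking latency (s) on hot plate read before injection and every 15 min up to 60 min. Mice with pretest latency below 12 or over 18 s excluded; cutoff 45 s. Statistics against saline- or vehicle-treated controls.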

[2] = species: Mus musculus; experiment: Percentage analgesic efficacy when compared to morphine; assay type: functional; design: concentration or dose not given beside the values
Method in brief: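 Male Swiss albino mice, hot-plate test, paw-licking latency; pretest 12–18 s required, cutoff 45 s. Icv injection of 5 μL under brief anaesthesia, in saline or H2O/DMSO 2:1, at maximal soluble dose. Latency read before and every 15 min after dosing. Efficacy = (peak latency − pretest) as % of the same value for morphine 10 μg/mouse icv; non-significant effects scored 0.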

[3] = tested on: Mus musculus; experiment: Analgesic activity was evaluated in mouse hotplate test; expressed as licking latency after 45 min of treatment at a dose of 10 ug intracerebroventricularly; assay type: functional; method in brief: as §1
[4] = tested on: Mus musculus; experiment: Analgesic activity was evaluated in mouse hotplate test; expressed as licking latency after 15 min of treatment at a dose of 10 ug intracerebroventricularly; assay type: functional; method in brief: as §1
[5] = tested on: Mus musculus; experiment: Analgesic activity was evaluated in mouse hotplate test; expressed as licking latency after 15 min of treatment at a dose of 5 ug intracerebroventricularly; assay type: functional; method in brief: as §1
[6] = tested on: Mus musculus; experiment: Analgesic activity was evaluated in mouse hotplate test; expressed as licking latency after 30 min of treatment at a dose of 5 ug intracerebroventricularly; assay type: functional; method in brief: as §1
[7] = tested on: Mus musculus; experiment: Analgesic activity was evaluated in mouse hotplate test; expressed as licking latency after 45 min of treatment at a dose of 5 ug intracerebroventricularly; assay type: functional; method in brief: as §1
[8] = tested on: Mus musculus; experiment: Analgesic activity was evaluated in mouse hotplate test; expressed as licking latency after 15 min of treatment at a dose of 30 ug intracerebroventricularly; assay type: functional; method in brief: as §1
[9] = tested on: Mus musculus; experiment: Analgesic activity was evaluated in mouse hotplate test; expressed as licking latency after 30 min of treatment at a dose of 30 ug intracerebroventricularly; assay type: functional; method in brief: as §1
[10] = tested on: Mus musculus; experiment: Analgesic activity was evaluated in mouse hotplate test; expressed as licking latency after 45 min of treatment at a dose of 30 ug intracerebroventricularly; assay type: functional; method in brief: as §1
[11] = tested on: Rattus norvegicus; experiment: Antihyperalgesic activity was evaluated in rat (sn) paw pressure test after 30 min at a dose of 30 ug intracerebroventricularly
[12] = tested on: Rattus norvegicus; experiment: Antihyperalgesic activity was evaluated in rat (dx) paw pressure test after 30 min at a dose of 30 ug intracerebroventricularly
[13] = tested on: Rattus norvegicus; experiment: Antihyperalgesic activity was evaluated in rat (dx) paw pressure test after 45 min at a dose of 30 ug intracerebroventricularly
[14] = tested on: Rattus norvegicus; experiment: Antihyperalgesic activity was evaluated in rat (dx) paw pressure test after 60 min at a dose of 30 ug intracerebroventricularly
[15] = tested on: Rattus norvegicus; experiment: Antihyperalgesic activity was evaluated in rat (sn) paw pressure test after 45 min at a dose of 30 ug intracerebroventricularly
[16] = tested on: Rattus norvegicus; experiment: Antihyperalgesic activity was evaluated in rat (sn) paw pressure test after 60 min at a dose of 30 ug intracerebroventricularly
[17] = molecular target: Voltage-dependent N-type calcium channel subunit alpha-1B (Rattus norvegicus) (UniProt Q02294); experiment: In vitro antagonism of N-type calcium channels expressed in PC12 cells was determined as the increase in intracellular calcium influx
Sequence of Voltage-dependent N-type calcium channel subunit alpha-1B (Rattus norvegicus) (Q02294 whole entry, looked up): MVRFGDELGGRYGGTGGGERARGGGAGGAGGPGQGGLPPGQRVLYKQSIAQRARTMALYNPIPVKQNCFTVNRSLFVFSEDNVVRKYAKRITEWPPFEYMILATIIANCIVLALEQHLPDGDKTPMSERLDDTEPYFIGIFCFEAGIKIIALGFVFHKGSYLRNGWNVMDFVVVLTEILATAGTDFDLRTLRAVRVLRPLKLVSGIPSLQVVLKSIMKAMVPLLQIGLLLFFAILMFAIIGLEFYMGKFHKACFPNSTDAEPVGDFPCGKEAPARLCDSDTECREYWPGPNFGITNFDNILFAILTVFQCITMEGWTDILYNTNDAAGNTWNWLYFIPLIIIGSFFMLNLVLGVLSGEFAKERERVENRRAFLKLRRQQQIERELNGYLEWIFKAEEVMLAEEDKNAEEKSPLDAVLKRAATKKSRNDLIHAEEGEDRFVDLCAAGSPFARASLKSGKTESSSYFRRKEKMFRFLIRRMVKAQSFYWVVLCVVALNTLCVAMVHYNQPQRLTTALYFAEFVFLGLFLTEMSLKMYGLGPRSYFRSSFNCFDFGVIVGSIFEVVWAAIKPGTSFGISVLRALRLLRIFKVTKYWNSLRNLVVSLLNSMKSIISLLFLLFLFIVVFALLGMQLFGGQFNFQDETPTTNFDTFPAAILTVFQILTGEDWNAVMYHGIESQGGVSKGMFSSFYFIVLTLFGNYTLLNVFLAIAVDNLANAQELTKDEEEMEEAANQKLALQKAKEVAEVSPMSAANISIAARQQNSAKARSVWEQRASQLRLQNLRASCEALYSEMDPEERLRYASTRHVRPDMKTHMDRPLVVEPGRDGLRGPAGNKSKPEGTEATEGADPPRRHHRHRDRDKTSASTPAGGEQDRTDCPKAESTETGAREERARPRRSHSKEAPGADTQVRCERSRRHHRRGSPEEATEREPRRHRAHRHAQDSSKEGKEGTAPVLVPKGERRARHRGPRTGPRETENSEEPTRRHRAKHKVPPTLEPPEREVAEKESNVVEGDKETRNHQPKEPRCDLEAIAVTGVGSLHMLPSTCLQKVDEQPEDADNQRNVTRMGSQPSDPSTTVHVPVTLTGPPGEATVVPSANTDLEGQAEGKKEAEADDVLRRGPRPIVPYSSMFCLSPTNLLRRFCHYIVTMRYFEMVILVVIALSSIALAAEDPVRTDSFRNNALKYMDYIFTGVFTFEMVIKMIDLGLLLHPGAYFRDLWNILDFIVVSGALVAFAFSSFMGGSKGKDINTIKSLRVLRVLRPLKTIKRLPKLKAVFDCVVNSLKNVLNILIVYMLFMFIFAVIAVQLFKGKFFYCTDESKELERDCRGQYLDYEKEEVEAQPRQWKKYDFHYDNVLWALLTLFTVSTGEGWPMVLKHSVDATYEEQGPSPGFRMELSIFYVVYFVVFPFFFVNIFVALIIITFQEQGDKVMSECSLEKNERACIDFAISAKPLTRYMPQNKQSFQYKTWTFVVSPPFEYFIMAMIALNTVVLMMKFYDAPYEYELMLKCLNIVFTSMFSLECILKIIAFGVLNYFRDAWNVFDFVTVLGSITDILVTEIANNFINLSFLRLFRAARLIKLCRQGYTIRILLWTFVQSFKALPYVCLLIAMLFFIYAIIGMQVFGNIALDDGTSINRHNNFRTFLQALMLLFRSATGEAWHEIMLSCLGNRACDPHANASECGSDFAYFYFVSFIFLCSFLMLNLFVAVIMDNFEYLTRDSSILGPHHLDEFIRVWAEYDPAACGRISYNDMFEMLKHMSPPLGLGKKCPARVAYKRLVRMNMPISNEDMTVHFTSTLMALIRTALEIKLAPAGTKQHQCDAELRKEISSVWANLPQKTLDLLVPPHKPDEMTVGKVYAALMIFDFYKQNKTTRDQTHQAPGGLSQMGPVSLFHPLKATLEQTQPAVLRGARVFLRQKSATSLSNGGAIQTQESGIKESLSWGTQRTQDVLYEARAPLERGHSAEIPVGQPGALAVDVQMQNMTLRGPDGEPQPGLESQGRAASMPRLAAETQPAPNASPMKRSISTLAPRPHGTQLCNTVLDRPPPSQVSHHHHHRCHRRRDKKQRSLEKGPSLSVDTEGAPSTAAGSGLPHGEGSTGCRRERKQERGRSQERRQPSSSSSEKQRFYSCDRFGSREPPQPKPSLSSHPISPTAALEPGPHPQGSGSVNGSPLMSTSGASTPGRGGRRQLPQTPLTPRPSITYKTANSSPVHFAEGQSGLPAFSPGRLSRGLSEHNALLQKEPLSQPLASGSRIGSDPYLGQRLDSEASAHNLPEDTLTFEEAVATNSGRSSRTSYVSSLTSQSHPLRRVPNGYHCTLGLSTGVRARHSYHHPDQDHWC

[18] = molecular target: Voltage-dependent N-type calcium channel subunit alpha-1B (Rattus norvegicus) (UniProt Q02294); experiment: In vitro antagonism of N-type calcium channels expressed in PC12 cells was determined as the increase in intracellular calcium influx in the presence of 10 uM nifedipine
[19] = tested on: Mus musculus; experiment: Analgesic activity was evaluated in mouse hotplate test; expressed as licking latency after 15 min of treatment at a dose of 50 ug intracerebroventricularly; assay type: functional; method in brief: as §1
[20] = tested on: Mus musculus; experiment: Analgesic activity was evaluated in mouse hotplate test; expressed as licking latency after 30 min of treatment at a dose of 50 ug intracerebroventricularly; assay type: functional; method in brief: as §1
[21] = tested on: Mus musculus; experiment: Analgesic activity was evaluated in mouse hotplate test; expressed as licking latency after 45 min of treatment at a dose of 50 ug intracerebroventricularly; assay type: functional; method in brief: as §1
[22] = tested on: Mus musculus; experiment: Analgesic activity was evaluated in mouse hotplate test; expressed as licking latency after 30 min of treatment at a dose of 15 ug intracerebroventricularly; assay type: functional; method in brief: as §1
[23] = tested on: Mus musculus; experiment: Analgesic activity was evaluated in mouse hotplate test; expressed as licking latency after 45 min of treatment at a dose of 15 ug intracerebroventricularly; assay type: functional; method in brief: as §1
[24] = tested on: Mus musculus; experiment: Analgesic activity was evaluated in mouse hotplate test; expressed as licking latency after 15 min of treatment at a dose of 15 ug intracerebroventricularly; assay type: functional; method in brief: as §1
[25] = tested on: Mus musculus; experiment: Analgesic activity was evaluated in mouse hotplate test; expressed as licking latency after 30 min of treatment at a dose of 20 ug intracerebroventricularly; assay type: functional; method in brief: as §1
[26] = tested on: Mus musculus; experiment: Analgesic activity was evaluated in mouse hotplate test; expressed as licking latency after 45 min of treatment at a dose of 20 ug intracerebroventricularly; assay type: functional; method in brief: as §1
[27] = tested on: Mus musculus; experiment: Analgesic activity was evaluated in mouse hotplate test; expressed as licking latency after 15 min of treatment at a dose of 20 ug intracerebroventricularly; assay type: functional; method in brief: as §1
[28] = tested on: Rattus norvegicus; experiment: Antihyperalgesic activity was evaluated in rat (dx) paw pressure test after 30 min at a dose of 10 ug intracerebroventricularly
[29] = tested on: Rattus norvegicus; experiment: Antihyperalgesic activity was evaluated in rat (dx) paw pressure test after 45 min at a dose of 10 ug intracerebroventricularly
[30] = tested on: Rattus norvegicus; experiment: Antihyperalgesic activity was evaluated in rat (dx) paw pressure test after 60 min at a dose of 10 ug intracerebroventricularly
[31] = tested on: Rattus norvegicus; experiment: Antihyperalgesic activity was evaluated in rat (sn) paw pressure test after 30 min at a dose of 10 ug intracerebroventricularly
[32] = tested on: Rattus norvegicus; experiment: Antihyperalgesic activity was evaluated in rat (sn) paw pressure test after 45 min at a dose of 10 ug intracerebroventricularly
[33] = tested on: Rattus norvegicus; experiment: Antihyperalgesic activity was evaluated in rat (sn) paw pressure test after 60 min at a dose of 10 ug intracerebroventricularly

## COc1ccc(CCNC2CCN(CCCC(c3ccc(F)cc3)c3ccc(F)cc3)CC2)cc1OC.Cl
[1]
  Latency: 16.3 s
[2]
  Efficacy: 51%
[3]
  Latency: 16.6 s
[4]
  Latency: 21.5 s

## COc1ccc(C(C#N)(CCC(=O)N2CCC(NCCOc3ccccc3)CC2)C(C)C)cc1OC.O=C(O)C(=O)O (stereo unspecified)
[1]
  Latency: 18.5 s
[2]
  Efficacy: 0%
[3]
  Latency: 13.8 s
[4]
  Latency: 15.7 s

## COc1ccc(CCNC2CCN(CCCC(c3ccccc3)c3ccccc3)CC2)cc1OC.O=C(O)C(=O)O
[2]
  Efficacy: 0%
[5]
  Latency: 17.7 s
[6]
  Latency: 16.4 s
[7]
  Latency: 16.8 s

## COc1ccc(C(C#N)(CCCNC2CCN(CCOc3ccccc3)CC2)C(C)C)cc1OC.Cl (stereo unspecified)
[8]
  Latency: 22.6 s
[9]
  Latency: 16.5 s
[2]
  Efficacy: 59%
[10]
  Latency: 15.2 s
[11]
  Activity: 57.3 g
[12]
  Activity: 33.4 g
[13]
  Activity: 38.6 g
[14]
  Activity: 40.5 g
[15]
  Activity: 55.6 g
[16]
  Activity: 59.4 g
[17]
  IC50: 3.8 µM
[18]
  IC50: 3.1 µM

## CCCCNC1CCN(C(=O)CCC(C#N)(c2ccc(OC)c(OC)c2)C(C)C)CC1.Cl (stereo unspecified)
[8]
  Latency: 18.7 s
[9]
  Latency: 17.4 s
[2]
  Efficacy: 0%
[10]
  Latency: 17 s
[11]
  Activity: 65 g
[12]
  Activity: 28.4 g
[13]
  Activity: 26.7 g
[14]
  Activity: 32 g
[15]
  Activity: 56.9 g
[16]
  Activity: 59.3 g

## COc1ccc(CCNC2CCN(Cc3ccccc3)CC2)cc1OC.Cl
[2]
  Efficacy: 0%
[19]
  Latency: 15.5 s
[20]
  Latency: 16.7 s
[21]
  Latency: 15.3 s

## Cl.O=C(CCC(c1ccc(F)cc1)c1ccc(F)cc1)NC1CCN(CCO)CC1
[22]
  Latency: 16.8 s
[2]
  Efficacy: 0%
[23]
  Latency: 17.3 s
[24]
  Latency: 16.9 s

## COc1ccc(C(C#N)(CCCNC2CCN(C/C=C/c3ccccc3)CC2)C(C)C)cc1OC.Cl (stereo unspecified)
[25]
  Latency: 20.2 s
[2]
  Efficacy: 69%
[26]
  Latency: 16.2 s
[27]
  Latency: 24.3 s

## CCCCNC1CCN(CCCC(c2ccccc2)c2ccccc2)CC1.O=C(O)C(=O)O
[1]
  Latency: 22.4 s
[2]
  Efficacy: 64%
[3]
  Latency: 15.8 s
[4]
  Latency: 22.6 s
[28]
  Activity: 50.3 g
[29]
  Activity: 52.6 g
[30]
  Activity: 46.5 g
[31]
  Activity: 57.5 g
[32]
  Activity: 61.2 g
[33]
  Activity: 63 g
